# AHR act: activates the human aryl hydrocarbon receptor; activation, % at 5 µM; AHR-responsive luciferase reporter cells, luminescence; P35869; AID 2796; 320,000 compounds, 2.5% hits; in the data active = activation above about 47%;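 note: 0% = vehicle wells and 100% = reference agonist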
# Target sequence (P35869 whole entry, looked up): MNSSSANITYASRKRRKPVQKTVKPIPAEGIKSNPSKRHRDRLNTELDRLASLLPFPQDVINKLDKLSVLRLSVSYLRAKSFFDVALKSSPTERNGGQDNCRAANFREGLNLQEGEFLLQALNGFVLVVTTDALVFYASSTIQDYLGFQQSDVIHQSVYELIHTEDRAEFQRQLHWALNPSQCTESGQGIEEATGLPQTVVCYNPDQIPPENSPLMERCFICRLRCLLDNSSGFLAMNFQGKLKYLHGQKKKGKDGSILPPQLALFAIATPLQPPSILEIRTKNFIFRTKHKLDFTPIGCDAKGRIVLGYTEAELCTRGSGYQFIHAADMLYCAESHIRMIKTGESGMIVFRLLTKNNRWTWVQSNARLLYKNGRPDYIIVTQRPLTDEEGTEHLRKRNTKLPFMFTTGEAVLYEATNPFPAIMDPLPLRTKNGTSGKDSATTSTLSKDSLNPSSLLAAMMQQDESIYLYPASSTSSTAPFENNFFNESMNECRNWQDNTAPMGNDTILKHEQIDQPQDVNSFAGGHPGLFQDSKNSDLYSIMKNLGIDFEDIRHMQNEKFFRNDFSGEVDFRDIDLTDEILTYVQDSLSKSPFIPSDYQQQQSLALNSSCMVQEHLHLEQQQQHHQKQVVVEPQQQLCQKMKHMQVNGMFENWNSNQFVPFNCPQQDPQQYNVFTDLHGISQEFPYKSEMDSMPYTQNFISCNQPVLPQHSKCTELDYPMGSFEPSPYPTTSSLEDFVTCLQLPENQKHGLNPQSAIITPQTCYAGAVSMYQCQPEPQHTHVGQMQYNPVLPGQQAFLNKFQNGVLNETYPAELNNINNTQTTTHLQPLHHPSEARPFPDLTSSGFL
# PfM18AAP inh: blocks P. falciparum M18 aspartyl aminopeptidase; recombinant PfM18AAP, H-Glu-NHMec fluorogenic cleavage; inhibition, % at 7.35 µM; 290,000 compounds, 1.2% hits; AID 1822;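 active = inhibition above the campaign mean inhibition over all tested compounds plus 3 SD, cut at about 28% in these data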;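 note: 0% = plate median of test compound wells and 100% = 2 mM ZnCl2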
# Fh CTSL1 inh: counter-screen for PFM18AAP inhibitors: inhibitors of F. hepatica cathepsin L1 | AID 1906 | 300,000 compounds, 0.49% hits | inhibition, % at 5.96 µM | recombinant F. hepatica cathepsin L1, Z-Leu-Arg-MCA fluorescence;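 active = inhibition above the mean of all tested compounds plus 3 SD, set per screening campaign, cut at about 17% in these data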;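 note: 0% = plate median of test compound wells and 100% = 1 µM Z-Phe-Ala-diazomethylketone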
# HDAC3 inhib: human HDAC3 inhibition; AID 2718; inhibition, % at 8.3 µM; recombinant HDAC3, fluorogenic peptide/trypsin coupled, fluorescence; 320,000 compounds, 0.15% hits; O15379; in the data active = inhibition above about 26%, passing the limit was not always enough
# FXN GAA850 act: increases GAA850 frataxin promoter reporter activity; activation, % at 6 µM; 360,000 compounds, 0.56% hits; HEK293 lucGAA850 FXN promoter luciferase reporter, 24 h; percent of 10 µM SAHA response;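 active = activation above the average of all compounds screened plus 3 SD, cutoff fixed separately per campaign, cut at about 7.5% in these data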;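 note: 0% = DMSO wells and 100% = 10 µM SAHA wells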
# SENP1 FRET inh: blocks the human SENP1 SUMO protease catalytic domain. inhibition, % at 10 µM. 360,000 compounds, 0.21% hits. recombinant SENP1 catalytic domain, CyPet-SUMO1-YPet FRET cleavage. Q9P0U3;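 active = inhibition at least 30% at 10 µM, raw YFP signal under a set limit, fluorescence ratio 0.5 to 1.5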;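 note: 0% = enzyme with DMSO and 100% = no enzyme wells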
#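 System: Recombinant human SENP1 catalytic domain, His6-tagged | Incubation: Enzyme reaction for 50 min at room temperature, dark | Medium: Tris pH 8 with BME, BSA, NP40 and catalase | Also added: 25 nM SUMO1 FRET substrate | Compound: 10 µM single point, 0.5% DMSO | Measured by: FRET fluorescence in CFP and YFP emission channels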
# The depositor's hits bear a star; ? = inconclusive; / = not tested or not shown. This is a sample that favours compounds with a hit; in the whole collection about 4.2% have one here.
SMILES,AHR act,PfM18AAP inh,Fh CTSL1 inh,HDAC3 inhib,FXN GAA850 act,SENP1 FRET inh
O=C(Nc1nccs1)c1cc(-c2ccncc2)nc2ccccc12,56*,-6,-4,-9,1,9
Cc1nc(NC(=O)c2ccco2)sc1-c1csc(Nc2ccc(Cl)cc2)n1,75*,-8,7,6,-2,-26
COc1ccc(CN(CCC(c2ccccc2)c2ccc(OC(C)C)cc2)C(=O)CCl)cc1OC (centres undefined),0,1,36*,11,0,1
COc1cccc(-c2nc(-c3ccccc3)no2)c1,38,-2,1,-1,6,-1
CNc1nc(SCc2ccccc2)nc(N2CCOCC2)n1,27,-5,1,-8,3,0
COc1ccc(C(=O)CC(c2ccccc2)C2C(=O)CCCC2=O)cc1 (centres undefined),0,31*,1,-1,1,-1
COc1ccccc1-c1csc(C(O)c2ccc(F)c(F)c2)n1 (centres undefined),/,/,/,/,0,-1
CSc1ncnc2c1ncn2CCCN(C)Cc1ccco1,/,/,/,/,-1,1
CCc1cc2c3c(c(=O)oc2cc1OC(C)C(=O)O)CCCC3 (centres undefined),1,1,6,-47,1,-1
C#Cc1ccc([C@H]2C=C(C(=O)OCC=C)O[C@@H](OCCCCO)C2)cc1,49*,/,1,4,0,0
Cc1noc(C)c1NC(=O)Nc1cccc2c1O[C@H](CN(C)S(=O)(=O)c1cccs1)[C@@H](C)CN([C@H](C)CO)C2=O,-3,/,/,-5,-1,2
Cc1cc(C)nc(NC(=O)c2ccc(C)c([N+](=O)[O-])c2)n1,72*,-3,0,-6,0,3
COc1ccccc1-c1nnc(NC(=O)OCC(C)C)s1,64*,2,-1,-2,1,0
O=C1c2cccc(O)c2C(=O)c2c(O)cccc21,-7,18,6,-6,/,/
COCCNC(=O)CCC(=O)NNc1nc2ccccc2c2nc(-c3ccccc3)nn12,60*,3,0,0,1,1
CC1(C)COC(/C=C/c2ccc([N+](=O)[O-])cc2)=N1,50*,3,-2,2,3,6
O=C(Nc1cc(C(F)(F)F)ccc1Cl)c1ccc(NC(=O)C(F)(F)F)cc1,75*,-3,5,2,4,3
CN1CCN(C(CNC(=O)C(=O)NC2CCCCC2)c2ccc(F)cc2)CC1 (centres undefined),-2,/,6,-2,1,0
CC1(C(=O)NS(=O)(=O)c2ccccc2OC(F)(F)F)CCN1C(=O)Cc1ccccc1 (centres undefined),/,/,/,/,0,3
O=C(COc1ccccc1Cl)NCc1nc(-c2ccccc2)no1,48*,-1,9,2,1,-5
Cc1cccn2c(=O)c3cc(C(=O)NCCc4ccccc4)c(=N)n(Cc4ccco4)c3nc12,5,-5,8,-6,-2,-23
CCN(CC)c1ccc(NC(=O)CSc2nc3ccccc3c(=O)n2-c2cc(S(=O)(=O)N(C)C)ccc2C)cc1,10,14,-2,-1,0,0
CN1CCN(C(=S)c2ccc([N+](=O)[O-])cc2)CC1,0,13,-4,3,2,3
COc1ccccc1NC(=S)NC(=O)Cc1ccccc1,14,/,2,-7,-1,1
C=CC[C@H](CC(=O)N[C@H](CO)Cc1ccccc1)C(=O)N[C@@H](COC(=O)[C@@H](CC=C)CC(=O)OC(C)(C)C)Cc1c[nH]c2ccccc12,1,/,/,32*,-4,1
SMILES,AHR act,PfM18AAP inh,Fh CTSL1 inh,HDAC3 inhib,FXN GAA850 act,SENP1 FRET inh
COc1ccc(-c2nc3ccc(N4CCN(C)CC4)cc3c(=O)[nH]2)cc1,56*,1,1,-9,2,-1
Cc1ccc(C(=O)n2nc(-c3ccco3)nc2N)cc1,-1,3,-3,40*,-1,4
COC(=O)/C=c1/sc2nc3ccccc3n2c1=O,1,10,-2,-4,0,0
COc1ccccc1N1CSC2=C(C#N)C(c3ccc(SC)cc3)CC(=O)N2C1 (centres undefined),0,30*,1,?,-1,-75
O=C(NNc1cccc(Cl)n1)c1ccc(Cl)cc1Cl,-10,23,0,0,3,4
CCN1CCN(CCCNC(=O)C2CCN(c3nnc(-n4cccc4)s3)CC2)CC1,0,2,-2,-1,4,0
CCc1ccc(C(O)c2ncc(-c3ccccc3C(F)(F)F)[nH]2)cc1 (centres undefined),/,/,/,/,0,-2
CCCNC(=O)c1ccc2c(=O)c(O)c(-c3ccc(Cl)c([N+](=O)[O-])c3)[nH]c2c1,0,/,4,-3,1,7
N#Cc1c(NC(=O)c2ccco2)sc2c1CCC2,4,11,2,-10,3,-11
CC(NC(=O)CCl)c1ccc(Cl)c(Cl)c1 (centres undefined),0,11,23*,9,-5,2
COc1ccccc1CNC(=O)CN1C(=O)NC2(CCCCCC2)C1=O,0,/,/,-12,0,2
CCC(C(=O)OCC(=O)c1c(N)n(CC(C)C)c(=O)n(C)c1=O)c1ccccc1 (centres undefined),4,/,0,9,-3,-4
Cc1cccc(NCC(=O)N/N=C\c2c[nH]c3ccccc23)c1,78*,1,0,-7,-2,1
CCC(C)Nc1nc(N)c([N+](=O)[O-])c(NCc2ccccc2)n1 (centres undefined),/,2,/,10,4,2
CC1(C(=O)NS(=O)(=O)c2ccc(Cl)cc2)CCN1C(=O)CCC1CCCC1 (centres undefined),/,/,/,/,0,3
COc1ccc(/C=C2\C(=O)OCc3cc(OC)c(OC)cc32)cc1OC,7,1,0,8,3,0
CC(=O)N1CCN(C(=O)Cn2c(=O)oc3ccccc32)CC1,-1,-4,5,4,-1,1
Cn1c(/C(C#N)=C(\O)c2cccc(F)c2)nc2ccccc21,63*,5,-11,4,3,1
Cc1ccc2nc(SCC(=O)Nc3cccc([N+](=O)[O-])c3)[nH]c2c1,89*,-1,4,3,-1,1
Cc1ccc(C(O)c2ncc(-c3ccc(Cl)cc3)[nH]2)cc1F (centres undefined),/,/,/,/,-3,-1
O=C(NNC(=S)NCc1ccccc1)c1ccccc1OC(F)F,2,0,-3,6,-1,-2
COc1ccc(NC(=S)N2CCC(c3nc4ccccc4[nH]3)CC2)c(OC)c1,1,4,-4,-1,0,0
